Reference: publication PMC5836871 (Journal of Clinical Pharmacology, 2017)
Values joined by “and” are separate entries in the source; they are usually repeats but may differ in a detail not shown here. Identical values can stand only once. Like-named read-outs stand apart in the source and are kept apart here. Marks after values point to notes of the source that are not given here.

Experiments:
[1] = type: in vivo, human; conditions: for fe0–72 (fraction excreted unchanged in urine), gMean (gCV%) / AUC0–∞ of metabolite, gMean (gCV%) / Cmax of metabolite, gMean (gCV%) / t1/2, gMean (gCV%): single oral nintedanib 100 mg
Summary of the method: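 Single oral 100 mg dose of test compound as soft-gelatin capsule, fed. Adults 18–79 y, BMI 18.5–34 kg/m2: Child-Pugh A (score 5–6) or B (7–9) hepatic impairment, plus matched healthy controls. Plasma sampled to day 8 for parent and metabolites. AUC0–∞, Cmax and AUC0–tz compared by log-scale ANOVA (hepatic status fixed, matched pair random); other parameters descriptive.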

[2] = type: in vitro ADME, human; conditions: for Protein-bound fraction, mean ± SD: plasma spiked with 100 ng/mL 14C-labeled compound
Summary of the method: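 Predose plasma from Child-Pugh A, Child-Pugh B and matched healthy subjects was spiked ex vivo with 100 ng/mL [14C]-labelled test compound or its [14C]-labelled metabolite. Binding was measured in vitro by equilibrium dialysis, with radioactivity quantified by liquid scintillation counting. The protein-bound fraction is reported as the group mean ± SD.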

[3] = cited from earlier work
Safety and tolerability = type: in vivo, human
Summary of the method: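 Open-label, parallel-group, matched-group phase 1 study in adults aged 18–79 with BMI 18.5–34 kg/m2 (Child-Pugh A, Child-Pugh B, and healthy subjects matched by age, weight, race, smoking and sex). Each subject took one oral soft-gelatin capsule with 240 mL water, fed. AEs were recorded from dosing to the end of the 28-day follow-up and coded by MedDRA v17.1. Relatedness was judged by the investigator.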

P‐glycoprotein = conditions: cited from earlier work
[4] = ref BI, data on file, cited from earlier work
[5] = Child-Pugh A subjects vs healthy subjects
[6] = Child-Pugh A vs matched healthy subjects
[7] = Child-Pugh A, Child-Pugh B, healthy subjects
[8] = Child-Pugh B subjects vs healthy subjects
[9] = Child-Pugh B vs matched healthy subjects
[10] = Child-Pugh A matched healthy subjects (n = 8)
[11] = Child-Pugh B matched healthy subjects (n = 8)
[12] = single 100 mg dose, Child-Pugh A (n = 8)
[13] = single 100 mg dose, Child-Pugh B (n = 8)
[14] = single 100 mg dose, Healthy (n = 17)

COC(=O)c1ccc2c(c1)NC(=O)/C2=C(\Nc1ccc(N(C)C(=O)CN2CCN(C)CC2)cc1)c1ccccc1 [Nintedanib]
Exposure, fold higher than in healthy subjects [1, 5]: ~2 fold | AUC0–tz, adjusted gMean ratio [1, 6]: 216.8% | AUC0–∞, adjusted gMean ratio [1, 6]: 215.4% | Cmax, adjusted gMean ratio [1, 6]: 221.8% | Renal clearance, comparison across groups [1, 7]: comparable across groups | Exposure, fold higher than in healthy subjects [1, 8]: ~8 fold | AUC0–tz, adjusted gMean ratio [1, 9]: 870.7% | AUC0–∞, adjusted gMean ratio [1, 9]: 867.1% | Cmax, adjusted gMean ratio [1, 9]: 761.0% | Time at which Cmax was reached, range ([1]; individual range across all groups): 1 to 8 h | Median time at which Cmax was reached ([1]; medians across Child-Pugh A, Child-Pugh B and healthy subjects): 3 to 4 h | fe0–72 (fraction excreted unchanged in urine), gMean (gCV%) ([1]; Child-Pugh A (n = 8)): 0.204 (96.2) % | fe0–72 (fraction excreted unchanged in urine), gMean (gCV%) [1, 10]: 0.102 (37.9) % | fe0–72 (fraction excreted unchanged in urine), gMean (gCV%) ([1]; Child-Pugh B (n = 7)): 0.543 (31.7)^b % | fe0–72 (fraction excreted unchanged in urine), gMean (gCV%) [1, 11]: 0.0945 (28.7) % | Protein-bound fraction ([2]; across the groups): > 99% | Time of absorption (delay by food) ([3]; after food intake): ~4 h | Terminal half-life [3]: 10 to 15 h | Time of absorption (delay by food) ([3]; fasted conditions): approximately 2 hours | Exposure increase when administered after food intake ([3]; fed vs fasted): approximately 20% | Total body clearance ([3]; healthy subjects): 1390 mL/min | Elimination through biliary/fecal excretion ([3]; in vivo): > 90% | Absolute bioavailability ([3]; nintedanib 100 mg in healthy volunteers): approximately 5% | Time to steady state ([3]; of dosing): ≤ 7 days | Time to maximum plasma concentration ([3]; oral administration): 2 to 4 h | Severe or serious AEs (Safety and tolerability; all groups, single 100 mg dose): No severe or serious AEs were reported | Tolerability (Safety and tolerability; all groups, single dose of 100 mg): well tolerated | Diarrhea (Safety and tolerability; [12]): 0 n (%) | Headache (Safety and tolerability; [12]): 0 n (%) | Nausea (Safety and tolerability; [12]): 0 n (%) | Pruritus (Safety and tolerability; [12]): 0 n (%) | Skin irritation (Safety and tolerability; [12]): 0 n (%) | Vomiting (Safety and tolerability; [12]): 0 n (%) | Diarrhea (Safety and tolerability; [13]): 1 (12.5) n (%) | Headache (Safety and tolerability; [13]): 0 n (%) | Nausea (Safety and tolerability; [13]): 1 (12.5) n (%) | Pruritus (Safety and tolerability; [13]): 1 (12.5) n (%) | Skin irritation (Safety and tolerability; [13]): 1 (12.5) n (%) | Subjects with any AE (Safety and tolerability; [13]): 3 n (%) and 3 (37.5) n (%) | Vomiting (Safety and tolerability; [13]): 0 n (%) | Diarrhea (Safety and tolerability; [14]): 0 n (%) | Headache (Safety and tolerability; [14]): 1 (5.9) n (%) | Nausea (Safety and tolerability; [14]): 2 (11.8) n (%) | Pruritus (Safety and tolerability; [14]): 0 n (%) | Skin irritation (Safety and tolerability; [14]): 0 n (%) | Subjects with any AE (Safety and tolerability; [14]): 3 n (%) and 3 (17.6) n (%) | Vomiting (Safety and tolerability; [14]): 1 (5.9) n (%) | P-glycoprotein substrate (P‐glycoprotein): substrate of P‐glycoprotein | Time to maximum plasma concentrations ([4]; Asian (n = 39) and European (n = 32) patients with impaired hepatic function and advanced HCC): 2 to 3 h | Exposure, fold higher in group II compared with group I ([4]; group II: ALT or AST >2 to ≤5 × ULN or Child-Pugh score 7, group I: ALT and AST ≤ 2 × ULN and Child-Pugh score 5–6): ~2 fold

CN1CCN(CC(=O)N(C)c2ccc(N/C(=C3\C(=O)Nc4cc(C(=O)O)ccc43)c3ccccc3)cc2)CC1 [BIBF 1202]
Exposure, fold higher than in healthy subjects [1, 5]: ~2 fold | AUC0–∞, fold higher than in healthy subjects [1, 8]: ~17 fold | Cmax, fold higher than in healthy subjects [1, 8]: 9 fold | AUC0–∞ of metabolite, gMean (gCV%) ([1]; Child-Pugh A (n = 8)): 216 (81.8) ng∙h/mL | Cmax of metabolite, gMean (gCV%) ([1]; Child-Pugh A (n = 8)): 17.4 (47.1) ng/mL | t1/2, gMean (gCV%) ([1]; Child-Pugh A (n = 8)): 39.1 (53.8) h | AUC0–∞ of metabolite, gMean (gCV%) [1, 10]: 86.8 (48.8) ng∙h/mL | Cmax of metabolite, gMean (gCV%) [1, 10]: 7.55 (56.2) ng/mL | t1/2, gMean (gCV%) [1, 10]: 24.7 (65.1) h | AUC0–∞ of metabolite, gMean (gCV%) ([1]; Child-Pugh B (n = 8)): 1190 (86.4) ng∙h/mL | Cmax of metabolite, gMean (gCV%) ([1]; Child-Pugh B (n = 8)): 60.7 (75.2) ng/mL | t1/2, gMean (gCV%) ([1]; Child-Pugh B (n = 8)): 46.9 (16.6) h | AUC0–∞ of metabolite, gMean (gCV%) [1, 11]: 70.4 (38.7) ng∙h/mL | Cmax of metabolite, gMean (gCV%) [1, 11]: 6.47 (57.5) ng/mL | t1/2, gMean (gCV%) [1, 11]: 23.6 (50.1) h | Protein-bound fraction, mean ± SD ([2]; Child-Pugh A (n = 8)): 81.2 ± 3.6% | Protein-bound fraction, mean ± SD ([2]; Child-Pugh B (n = 8)): 82.4 ± 5.5% | Protein-bound fraction, mean ± SD ([2]; Healthy (n = 17)): 85.0 ± 3.0%

CN1CCN(CC(=O)N(C)c2ccc(N/C(=C3\C(=O)Nc4cc(C(=O)O[C@@H]5O[C@H](C(=O)O)[C@@H](O)[C@H](O)[C@H]5O)ccc43)c3ccccc3)cc2)CC1 [BIBF 1202 glucuronide]
AUC0–∞, fold higher than in healthy subjects [1, 5]: ~1.5 fold | Cmax, comparison across groups [1, 7]: comparable across groups | AUC0–∞, fold higher than in healthy subjects [1, 8]: ~3.5 fold | AUC0–∞ of metabolite, gMean (gCV%) ([1]; Child-Pugh A (n = 8)): 1040 (95.9) ng∙h/mL | Cmax of metabolite, gMean (gCV%) ([1]; Child-Pugh A (n = 8)): 15.1 (113) ng/mL | t1/2, gMean (gCV%) ([1]; Child-Pugh A (n = 8)): 41.1 (45.5) h | AUC0–∞ of metabolite, gMean (gCV%) [1, 10]: 657 (66.8) ng∙h/mL | Cmax of metabolite, gMean (gCV%) [1, 10]: 11.4 (62.0) ng/mL | t1/2, gMean (gCV%) [1, 10]: 31.9 (34.1) h | AUC0–∞ of metabolite, gMean (gCV%) ([1]; Child-Pugh B (n = 8)): 2650 (285) ng∙h/mL | Cmax of metabolite, gMean (gCV%) ([1]; Child-Pugh B (n = 8)): 19.6 (201) ng/mL | t1/2, gMean (gCV%) ([1]; Child-Pugh B (n = 8)): 57.4 (114) h | AUC0–∞ of metabolite, gMean (gCV%) [1, 11]: 761 (69.1) ng∙h/mL | Cmax of metabolite, gMean (gCV%) [1, 11]: 12.7 (76.2) ng/mL | t1/2, gMean (gCV%) [1, 11]: 28.3 (21.9) h
